Many of the other results were omitted from the sample, so hits are more common in it than they were.
CHOP UPR activ: activators of apoptotic CHOP UPR arm, primary screen, cell-based, CHO-CHOP luciferase reporter, luminescence, uHTS; activation, % at 10 µM; UPR activation; percent of tunicamycin response over DMSO baseline; 0.34% of 330,000 active;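 active = at 10 µM dose, activation of 40% or more, normalized to positive control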;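 note: 100% = tunicamycin at 10 µg/mL and 0% = DMSO alone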
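Material: CHO-CHOP cells, stable luciferase reporter of PERK-eIF2a-CHOP signalling; quantity: 500 reporter cells seeded per well; buffer or medium: F12 medium containing 10% fetal bovine serum; compound: one dose, 10 µM in 0.5% DMSO; incubation: 6 h compound treatment, 37 °C; measured by: Steady-Glo luciferase luminescence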
T cruzi inh: inhibitors of intracellular T. cruzi growth, primary screen, luminescence, NIH3T3 host cells. T. cruzi beta-gal in NIH3T3, 90 h. inhibition, % (test concentration not listed). 1.4% of 300,000 active;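 active = mean inhibition across valid replicates above about 55%, limit read from the data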;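 note: signal also drops with host cell toxicity which is not excluded here; 0% = plate median of DMSO wells and 100% = zero luminescence signal; higher percent means less beta-gal luminescence so fewer parasites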
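assay system = mouse NIH/3T3 fibroblasts infected with β-gal-expressing T. cruzi Tulahuen C4 | input = 5,000 NIH/3T3 host cells per well | buffer or medium = DMEM plus 2% FBS | timing = 3 h host attachment, then at least 90 h co-culture | measured by = GalScreen luminescence, 60 min | evaluation = luminescence reflecting intracellular parasite burden, expressed as percent inhibition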
UPR XBP1 act: activators of adaptive XBP1 UPR arm, primary screen, cell-based, CHO-XBP1 luciferase reporter, luminescence, uHTS; 0.33% of 330,000 active; IRE1-XBP1 UPR activation; percent of tunicamycin response, DMSO as zero; activation, % at 20 µM; AID 463104, 2010;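 active = versus positive control, 20 µM dose yields 30% or more activation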;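 note: 100% = tunicamycin at 10 µg/mL and 0% = DMSO only wells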
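Signal: luciferase luminescence; Assay system: CHO-XBP1 luciferase reporter cells; Amount: one thousand reporter cells per well; Dosing: 20 µM single concentration, DMSO 1%; Benchmarks: high control tunicamycin 10 µg/mL final, low control DMSO vehicle only; Schedule: 6 h compound exposure at 37 °C, 5% CO2; Evaluation: percent activation relative to tunicamycin reference.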
CHOP inhibitor: inhibitors of CHOP promoter induction, primary screen, cell-based, unfolded protein response, luciferase reporter | 3.8% of 220,000 active | AID 2732, 2010 | CHO-K1 CHOP-promoter luciferase, tunicamycin-induced, 15-18 h | inhibition, % at 10 µM;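 active = compounds that reduced the stress-induced luciferase reporter signal by more than about 70% of percent inhibition, limit read from the data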;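 note: 0% = tunicamycin plus vehicle and 100% = wells without tunicamycin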
Dynein cargo inh: inhibitors of GR-EGFP nuclear translocation, primary screen, dynein cargo transport inhibitor project, imaging, high-content, 3617.4 mouse cells. test concentration mostly 20 µM; stimulated with dexamethasone, 1 µM; stronger effect = lower value. z-score, hits read low. 0.47% of 220,000 active;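 active = plate z-score of nuclear minus cytoplasmic receptor signal below a set negative limit, without overly bright fluorescence or cell loss, cut at about -3.5 in these data, passing the limit was not always enough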;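 note: z-score of nuclear minus cytoplasmic ring GR-EGFP intensity difference per well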
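Medium: Induction medium lacking tetracycline, stripped serum | Probe or stimulus: 1.0 µM final dexamethasone stimulus | Schedule: 48 h induction, then 1 h compound, then 30 min agonist, 37 °C | Signal: Automated 10x imaging of fixed Hoechst-stained cells | Evaluation: Per-cell GR-EGFP intensity, nucleus versus surrounding cytoplasmic ring, well-averaged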
L major viab: Leishmania major promastigote growth inhibition, primary screen. Leishmania major promastigotes, resazurin fluorescence viability. inhibition, % at 10 µM. 9% of 200,000 active; in the data active = inhibition above about 50%;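 note: promastigotes grown with compound for 44 hours at 28 °C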
An asterisk follows results filed as active.

Cc1ccc(C(C)C)cc1OCC(=O)Nc1ccc(N2CCCCC2)cc1 was read as CHOP UPR activ 0, T cruzi inh 63* and UPR XBP1 act 0.
For CCOc1ccc(NC2OC(CO)C(O)C(O)C2O)c([N+](=O)[O-])c1 (configuration not stated) the results were CHOP UPR activ -2, T cruzi inh -2, UPR XBP1 act 1, CHOP inhibitor 7, Dynein cargo inh -0.93 and L major viab -2.
For CC(C)Cc1nnc(NC(=O)CCC(=O)N2CCCCC2)s1 the results were CHOP UPR activ 0, T cruzi inh 6 and UPR XBP1 act -5.
Screening COc1ccc(N2C(=O)CSC23C(=O)N2c4c(cccc43)C(C)=CC2(C)C)cc1 (configuration not stated) returned CHOP UPR activ -1, UPR XBP1 act 3, CHOP inhibitor 75*, Dynein cargo inh -0.41 and L major viab 100*.
Screening O=C(NC1CCN(Cc2ccccc2)CC1)c1ccccc1 returned CHOP UPR activ -1, T cruzi inh 56* and UPR XBP1 act -1.
Screening CC(=O)N1c2ccccc2C(C)CC12CCCCC2 (configuration not stated) returned CHOP UPR activ -1, T cruzi inh 4, UPR XBP1 act -2, CHOP inhibitor 85*, Dynein cargo inh -0.12 and L major viab 2.
Screening CC(=O)C1=C(C)NC(SCC(=O)c2ccc(Cl)cc2)=C(C#N)C1c1ccco1 (configuration not stated) returned CHOP UPR activ 0, T cruzi inh 32, UPR XBP1 act 0, CHOP inhibitor 16, Dynein cargo inh 0.83 and L major viab 83*.
For COc1ccc(Br)cc1CN1CCC(N2CCCC2)CC1 the results were CHOP UPR activ 2, T cruzi inh 38 and UPR XBP1 act -2.
Screening O=C(Nc1ccccc1Cl)C1CCCN(S(=O)(=O)c2cccc3cccnc23)C1 (configuration not stated) returned CHOP UPR activ -2, T cruzi inh 1 and UPR XBP1 act -3.
Cc1ccc(C)c(S(=O)(=O)N2CCC(c3nc4c(nnn4Cc4ccc(F)cc4)c(=O)[nH]3)CC2)c1 was read as CHOP UPR activ -3, UPR XBP1 act 2, CHOP inhibitor 52, Dynein cargo inh 0.34 and L major viab 0.
`CC(C)(C)c1ccc(S(=O)(=O)NCC(=O)N2CCCC2)cc1` gave CHOP UPR activ 2, T cruzi inh -10 and UPR XBP1 act -1.
Screening COc1cc(C)ccc1OCc1cc(C(=O)N2CCC(c3ccc(F)cc3)C2)no1 (configuration not stated) returned CHOP UPR activ 1, T cruzi inh 41 and UPR XBP1 act -4.
O=C(NC1CC1)C1CCN(C2CCN(C(=O)/C=C/c3ccc(F)cc3)CC2)CC1 was read as CHOP UPR activ 1, T cruzi inh 5, UPR XBP1 act -3, CHOP inhibitor 22, Dynein cargo inh 0.15 and L major viab 66*.
COc1cc(CNc2ccc(O)cc2)cc(Br)c1OCc1ccccc1F was read as CHOP UPR activ 4, T cruzi inh 2, UPR XBP1 act -1, CHOP inhibitor 87*, Dynein cargo inh -1.5 and L major viab 4.
For CCOC(=O)c1c(NC(=O)C2CCCN(S(=O)(=O)c3ccccc3)C2)sc2c1CCCC2 (configuration not stated) the results were CHOP UPR activ 2, T cruzi inh 33, UPR XBP1 act -2, CHOP inhibitor -19, Dynein cargo inh -0.32 and L major viab 81*.

High-throughput results from PubChem BioAssay.
